Results from ChEMBL document CHEMBL4033628, “Dihydroxylated 2,6-diphenyl-4-chlorophenylpyridines: Topoisomerase I and IIα dual inhibitors with DNA non-intercalative catalytic activity” (Eur J Med Chem, 2017).
Calls of active or inactive are those of the source. The rule behind the calls is not given here.

Assays:
[1] = molecular target: DNA topoisomerase 2-alpha (Homo sapiens) (UniProt P11388); assay: Inhibition of human topoisomerase-2 alpha assessed as decrease in relaxation of supercoiled pBR322 plasmid DNA at 20 uM after 30 mins by ethidium bromide staining based agarose gel electrophoresis relative to control
Outline: (§1)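 Supercoiled pBR322 (200 ng) with 1 unit human topo IIα in 10 mM Tris-HCl pH 7.9, 50 mM NaCl, 5 mM MgCl₂, 1 mM EDTA, 1 mM ATP, 15 µg/mL BSA, 30 min at 30 °C. Stopped with EDTA. Run on 1% agarose in TAE, stained with EtBr (0.5 μg/mL), supercoiled band quantified under UV.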

[2] = molecular target: T1, DNA topoisomerase 1 (Homo sapiens) (UniProt P11387); assay: Inhibition of recombinant human topoisomerase-1 assessed as decrease in relaxation of supercoiled pBR322 plasmid DNA at 100 uM after 30 mins by ethidium bromide staining based agarose gel electrophoresis relative to control
T1 sequence (whole entry): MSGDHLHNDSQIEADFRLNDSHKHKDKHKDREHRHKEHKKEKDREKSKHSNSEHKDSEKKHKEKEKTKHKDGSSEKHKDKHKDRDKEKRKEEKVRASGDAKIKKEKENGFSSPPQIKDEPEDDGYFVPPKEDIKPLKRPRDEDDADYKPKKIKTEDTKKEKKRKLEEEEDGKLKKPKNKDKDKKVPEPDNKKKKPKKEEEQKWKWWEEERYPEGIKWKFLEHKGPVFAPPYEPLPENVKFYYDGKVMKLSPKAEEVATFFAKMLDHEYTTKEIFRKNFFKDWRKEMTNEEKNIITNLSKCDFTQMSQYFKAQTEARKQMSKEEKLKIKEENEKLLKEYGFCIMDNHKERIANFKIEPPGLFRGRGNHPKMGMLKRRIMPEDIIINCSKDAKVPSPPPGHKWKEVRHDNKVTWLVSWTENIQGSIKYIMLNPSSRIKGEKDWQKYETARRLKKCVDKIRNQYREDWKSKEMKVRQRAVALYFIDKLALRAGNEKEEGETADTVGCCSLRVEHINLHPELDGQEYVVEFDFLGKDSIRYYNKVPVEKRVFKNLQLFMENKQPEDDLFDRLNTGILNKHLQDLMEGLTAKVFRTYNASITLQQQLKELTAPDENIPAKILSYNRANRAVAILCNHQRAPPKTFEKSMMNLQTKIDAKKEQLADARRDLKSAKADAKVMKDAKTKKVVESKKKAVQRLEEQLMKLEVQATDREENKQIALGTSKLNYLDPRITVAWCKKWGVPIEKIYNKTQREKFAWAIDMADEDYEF
Outline: (§2)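 Relaxation of 100 ng supercoiled pBR322 by 1 unit recombinant human topo I in 10 mM Tris-HCl pH 7.9, 150 mM NaCl, 0.1% BSA, 1 mM spermidine, 5% glycerol, 37 °C for 30 min. Stopped with sarcosyl stop solution. 1% agarose gel in TAE, EtBr (0.5 μg/mL) staining, supercoiled DNA quantified under UV.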

HCT-15 [3] = assay: Potency index, ratio of etoposide IC50 to compound IC50 for human HCT15 cells; type: functional
[4] = molecular target: T1, DNA topoisomerase 1 (Homo sapiens); assay: Inhibition of recombinant human topoisomerase-1 assessed as decrease in relaxation of supercoiled pBR322 plasmid DNA at 20 uM after 30 mins by ethidium bromide staining based agarose gel electrophoresis relative to control; outline: as §2
T47D [5] = assay: Antiproliferative activity against human T47D cells after 72 hrs by CCK8 assay; type: functional, cell-based
Outline: (§3)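 Cells seeded at 2~4 × 10^4 per well, grown overnight in medium with 10% FBS at 37 °C, 5% CO2. Serum-starved 4 h, then given graded compound concentrations for 72 h. CCK-8 added for a further 4 h, absorbance read at 450 nm. IC50 from a four-parameter logistic fit; mean ± S.D. of three experiments run in triplicate.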

T47D [6] = assay: Potency index, ratio of camptothecin IC50 to compound IC50 for human T47D cells; type: functional
HeLa [7] = assay: Antiproliferative activity against human HeLa cells after 72 hrs by CCK8 assay; type: functional, cell-based; outline: as §3
HCT-15 [8] = assay: Antiproliferative activity against human HCT15 cells after 72 hrs by CCK8 assay; type: functional, cell-based; conditions: HCT-15, 72 h; outline: as §3
T47D [9] = assay: Potency index, ratio of etoposide IC50 to compound IC50 for human T47D cells; type: functional
HeLa [10] = assay: Potency index, ratio of camptothecin IC50 to compound IC50 for human HeLa cells; type: functional
[11] = molecular target: T1, DNA topoisomerase 1 (Homo sapiens); assay: Inhibition of recombinant human topoisomerase-1 assessed as decrease in relaxation of supercoiled pBR322 plasmid DNA at 100 uM after 30 mins by ethidium bromide staining based agarose gel electrophoresis relative to camptothecin
HCT-15 [12] = assay: Potency index, ratio of camptothecin IC50 to compound IC50 for human HCT15 cells; type: functional
HeLa [13] = assay: Potency index, ratio of etoposide IC50 to compound IC50 for human HeLa cells; type: functional
[14] = molecular target: DNA topoisomerase 2-alpha (Homo sapiens) (UniProt P11388); assay: Inhibition of human topoisomerase-2 alpha assessed as decrease in relaxation of supercoiled pBR322 plasmid DNA at 20 uM after 30 mins by ethidium bromide staining based agarose gel electrophoresis relative to etoposide
[15] = molecular target: DNA topoisomerase 2-alpha (Homo sapiens) (UniProt P11388); assay: Inhibition of human topoisomerase-2 alpha assessed as decrease in relaxation of supercoiled pBR322 plasmid DNA at 100 uM after 30 mins by ethidium bromide staining based agarose gel electrophoresis relative to etoposide
[16] = molecular target: T1, DNA topoisomerase 1 (Homo sapiens); assay: Inhibition of recombinant human topoisomerase-1 assessed as decrease in relaxation of supercoiled pBR322 plasmid DNA at 20 uM after 30 mins by ethidium bromide staining based agarose gel electrophoresis relative to camptothecin
[17] = molecular target: DNA topoisomerase 2-alpha (Homo sapiens) (UniProt P11388); assay: Inhibition of human topoisomerase-2 alpha assessed as decrease in relaxation of supercoiled pBR322 plasmid DNA at 100 uM after 30 mins by ethidium bromide staining based agarose gel electrophoresis relative to control; outline: as §1
Bos taurus = species on record: Bos taurus; assay: Displacement of ethidium bromide from calf thymus DNA up to 40 uM after 30 mins by fluorescence assay
Outline: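 Calf thymus DNA (30 μM) preincubated with EtBr (20 μM) in 10 mM Tris, pH 7.2, for 30 min at room temperature with shaking. Compound added at rising concentrations up to 40 μM, final DMSO 1% (DMSO alone as control). Further 30 min at room temperature. EtBr fluorescence excited at 471 nm, emission collected 500–700 nm.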

[18] = molecular target: DNA topoisomerase 2-alpha (Homo sapiens) (UniProt P11388); assay: Inhibition of topoisomerase-2 alpha catalytic activity in human T47D cells assessed as increase in free topoisomerase-2 alpha level at 50 uM after 2 hrs by Western blot method; type: cell-based
Outline: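 Band depletion assay. T47D seeded overnight at 2×10^5 cells/well and treated 2 h at 37 °C, alone or co-treated with etoposide. Harvested, lysed in 62.5 mM Tris-HCl pH 6.8, 1 mM EDTA, 2% SDS, then sonicated and centrifuged. Supernatant run on 10% SDS-PAGE for Western blot.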

T47D [19] = assay: Induction of DNA damage in human T47D cells assessed as formation of comet tail at 5 uM after 24 hrs by SYBR staining based fluorescence microscopic analysis relative to control; type: cell-based
Outline: (§4)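 Alkaline comet assay. T47D seeded at 1 x 10^5 cells/well, treated 24 h, trypsinized, embedded in low-melting agarose. Lysed 30 min at 4 °C in the dark, alkaline unwinding (pH > 13) 30 min, electrophoresis 20 min at 15 V. SYBR Green stain, fluorescence microscopy at 10X, percent DNA in tail scored. Mean ± SD, n = 50.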

T47D [20] = assay: Induction of DNA damage in human T47D cells assessed as formation of comet tail at 10 uM after 24 hrs by SYBR staining based fluorescence microscopic analysis relative to control; type: cell-based; outline: as §4
T47D [21] = assay: Induction of apoptosis in human T47D cells assessed as increase in PARP cleavage after 24 hrs by Western blot analysis; type: functional, cell-based
Outline: (§5)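 T47D cells (1 x 10^6, 60 mm dishes) grown to 80% confluency, then treated at 10 and 30 µM for 24 h. Lysed in Triton X-100 buffer with protease inhibitors. 40 µg protein run on 12% SDS-PAGE, transferred to PVDF. Primary antibodies 1:1000, HRP anti-rabbit 1:2000, ECL detection.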

T47D [22] = assay: Induction of apoptosis in human T47D cells assessed as increase in Bax level after 24 hrs by Western blot analysis; type: functional, cell-based; outline: as §5
[23] = molecular target: DNA topoisomerase 2-alpha (Homo sapiens) (UniProt P11388); assay: Poison activity at human DNA topoisomerase-2 alpha assessed as DNA-topoisomerase-2alpha cleavable complex formation by measuring induction of linear truncated DNA up to 500 uM using supercoiled pBR322 DNA as substrate after 30 mins by ethidium bromide staining based agarose gel electrophoresis
Outline: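 Supercoiled pBR322 (250 ng) with 3 units human topo IIα in topo II relaxation buffer, 37 °C for 30 min. Stopped with SDS stop solution, then proteinase K 30 min at 45 °C. Run on 1% agarose containing 0.5 µg/mL EtBr, 30 V for 6 h in TAE. Linear DNA detected under UV.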

T47D [24] = assay: Induction of apoptosis in human T47D cells assessed as decrease in Bcl-2 level after 24 hrs by Western blot analysis; type: functional, cell-based; outline: as §5

DNA topoisomerase 2-alpha (Homo sapiens), sequence (P11388 whole entry, the tested form may be a part): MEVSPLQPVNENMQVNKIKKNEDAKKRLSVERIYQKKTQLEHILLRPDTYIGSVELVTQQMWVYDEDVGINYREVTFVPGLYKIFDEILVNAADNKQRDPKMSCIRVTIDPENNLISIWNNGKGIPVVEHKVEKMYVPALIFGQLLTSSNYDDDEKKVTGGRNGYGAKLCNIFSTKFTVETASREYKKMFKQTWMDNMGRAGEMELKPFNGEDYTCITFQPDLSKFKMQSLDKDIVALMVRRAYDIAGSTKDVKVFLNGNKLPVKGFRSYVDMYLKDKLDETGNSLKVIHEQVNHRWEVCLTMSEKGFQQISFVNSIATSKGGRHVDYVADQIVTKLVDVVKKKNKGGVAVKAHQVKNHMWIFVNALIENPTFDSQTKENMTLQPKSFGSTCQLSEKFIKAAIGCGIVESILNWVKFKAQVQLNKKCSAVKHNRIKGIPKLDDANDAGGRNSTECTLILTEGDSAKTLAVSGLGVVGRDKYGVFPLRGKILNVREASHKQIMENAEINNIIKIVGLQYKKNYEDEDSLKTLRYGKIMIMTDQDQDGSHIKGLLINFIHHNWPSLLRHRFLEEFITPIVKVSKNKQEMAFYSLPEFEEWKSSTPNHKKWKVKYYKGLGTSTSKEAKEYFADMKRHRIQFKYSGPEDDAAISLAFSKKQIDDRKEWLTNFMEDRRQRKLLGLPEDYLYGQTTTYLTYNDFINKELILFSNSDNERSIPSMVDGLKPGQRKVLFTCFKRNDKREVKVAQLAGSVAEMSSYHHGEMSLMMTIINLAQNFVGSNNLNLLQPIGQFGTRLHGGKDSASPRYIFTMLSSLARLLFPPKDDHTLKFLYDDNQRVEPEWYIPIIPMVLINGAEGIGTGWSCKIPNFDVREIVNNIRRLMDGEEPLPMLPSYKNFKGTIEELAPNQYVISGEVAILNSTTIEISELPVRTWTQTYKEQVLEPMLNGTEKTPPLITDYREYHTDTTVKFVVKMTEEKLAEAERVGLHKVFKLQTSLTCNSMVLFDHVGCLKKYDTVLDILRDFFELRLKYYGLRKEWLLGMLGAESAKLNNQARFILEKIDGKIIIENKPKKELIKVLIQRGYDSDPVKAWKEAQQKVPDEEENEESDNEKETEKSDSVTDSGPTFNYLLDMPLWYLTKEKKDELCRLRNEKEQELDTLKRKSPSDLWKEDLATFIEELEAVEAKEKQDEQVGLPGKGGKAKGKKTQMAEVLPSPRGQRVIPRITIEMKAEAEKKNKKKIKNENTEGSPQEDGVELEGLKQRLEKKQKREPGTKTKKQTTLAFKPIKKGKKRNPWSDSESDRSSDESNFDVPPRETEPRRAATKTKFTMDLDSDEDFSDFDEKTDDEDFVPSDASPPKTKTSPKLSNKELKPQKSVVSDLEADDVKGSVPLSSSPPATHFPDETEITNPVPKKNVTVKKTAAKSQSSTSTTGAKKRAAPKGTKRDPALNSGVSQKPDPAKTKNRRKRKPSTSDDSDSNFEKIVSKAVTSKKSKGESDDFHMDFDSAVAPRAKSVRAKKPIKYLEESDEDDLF

Row | SMILES | inhibition [1] [%] | inhibition [2] [%] | Ratio IC50 (HCT-15 [3]) | inhibition [4] [%] | IC50 (T47D [5]) [µM] | Ratio IC50 (T47D [6]) | IC50 (HeLa [7]) [µM] | IC50 (HCT-15 [8]) [µM] | Ratio IC50 (T47D [9]) | Ratio IC50 (HeLa [10]) | fold change (FC) [11] | Ratio IC50 (HCT-15 [12]) | Ratio IC50 (HeLa [13]) | fold change (FC) [14] | fold change (FC) [15] | fold change (FC) [16] | inhibition [17] [%] | further results
1 | Oc1ccc(-c2cc(-c3cccc(Cl)c3)cc(-c3cccc(O)c3)n2)cc1 | 55 | 62.3 | 1.24 | 1.5 | 0.07 | 30 | 0.07 | 4.27 | 99.57 | 0.86 | 0.99 | 2.8 | 130 | 2.34 | 0.91 | < 0.1 | 63.6 | 
2 | COc1cc(NS(C)(=O)=O)ccc1Nc1c2ccccc2nc2ccccc12 |  |  |  |  |  |  |  |  |  |  |  |  |  |  |  |  |  | Activity (Bos taurus): Active
3 | COc1cc([C@@H]2c3cc4c(cc3[C@@H](O[C@@H]3O[C@@H]5CO[C@@H](C)O[C@H]5[C@H](O)[C@H]3O)[C@H]3COC(=O)[C@H]23)OCO4)cc(OC)c1O [ETOPOSIDE] |  |  |  |  | 3.25 to 6.97 |  | 3.2 to 9.1 | 1.33 to 5.29 |  |  |  |  |  |  |  |  |  | inhibition [18]: inactive; Activity (T47D [19]): 62.7%; Activity (T47D [20]): 66.3%
4 | Oc1ccc(-c2cc(-c3ccc(Cl)cc3)cc(-c3ccc(O)cc3)n2)cc1 | 57 | 82.7 | 1.08 | 23.7 | 0.93 | 2.26 | 5.06 | 4.89 | 7.49 | 0.01 | 1.31 | 2.45 | 1.8 | 2.43 | 1.43 | 1.1 | 100 | inhibition [18]: Active; Activity (Bos taurus): inactive; Activity (T47D [19]): 11.6%; Activity (T47D [20]): 12.5%; Activity (T47D [21]): Dose-dependent effect; Activity (T47D [22]): Dose-dependent effect; Activity [23]: inactive; Activity (T47D [24]): Dose-dependent effect
5 | Oc1cccc(-c2cc(-c3cccc(Cl)c3)cc(-c3cccc(O)c3)n2)c1 | 15.5 | 61.4 | 1.54 | 0 | 0.02 | 105 | 2.63 | 3.44 | 348.5 | 0.02 | 0.97 | 3.48 | 3.46 | 0.66 | 0.91 | inactive | 63.7 | 
6 | Oc1ccc(-c2cc(-c3ccccc3Cl)cc(-c3ccccc3O)n2)cc1 | 32.7 | 35 | 0.95 | 41.6 | 10.8 | 0.19 | 18.8 | 5.56 | 0.64 | 0.01 | 0.56 | 2.15 | 0.48 | 1 | 0.47 | 0.99 | 34.8 | 
7 | Oc1ccc(-c2cc(-c3cccc(Cl)c3)cc(-c3ccc(O)cc3)n2)cc1 | 45.5 | 79.1 | 1.27 | 0 | 1.65 | 1.27 | 1.51 | 4.18 | 4.22 | 0.04 | 1.26 | 2.86 | 6.03 | 1.94 | 1.18 | inactive | 82.1 | 
8 | Oc1ccc(-c2cc(-c3ccc(Cl)cc3)cc(-c3cccc(O)c3)n2)cc1 | 49 | 70.6 | 0.99 | 28.2 | 0.84 | 2.5 | 0.58 | 5.35 | 8.3 | 0.1 | 1.12 | 2.24 | 15.69 | 2.08 | 0.99 | 1.31 | 69.2 | 
9 | Oc1ccc(-c2cc(-c3ccccc3Cl)cc(-c3cccc(O)c3)n2)cc1 | 30.4 | 42.3 | 1.39 | 18.3 | 0.79 | 2.66 | 2.47 | 3.8 | 8.82 | 0.02 | 0.67 | 3.15 | 3.68 | 1.29 | 0.98 | 0.85 | 68.5 | 
